Data: ChEMBL document CHEMBL1143781, “Synthesis, in vitro antibacterial and antifungal evaluations of 2-amino-4-(1-naphthyl)-6-arylpyrimidines” (2007)
≈ marks a conversion by molar mass, not a printed value.

Key:
Assay type in all cases: functional
Escherichia coli = assay: Antibacterial activity against Escherichia coli after 24 hrs by micro-broth dilution technique
Method in brief: (§1)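 Mueller-Hinton broth microdilution. Test compounds were serially diluted two-fold in DMSO. The inoculum was grown in broth overnight at 37 °C, then diluted to a final 10⁵ cfu/ml in the tray. Trays were covered and incubated at 37 °C for about 24 h. MIC was the lowest concentration inhibiting visible growth.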

Pseudomonas aeruginosa = assay: Antibacterial activity against Pseudomonas aeruginosa after 24 hrs by micro-broth dilution technique; method in brief: as §1
Staphylococcus aureus = assay: Antibacterial activity against Staphylococcus aureus after 24 hrs by micro-broth dilution technique; method in brief: as §1
Trichophyton tonsurans = assay: Antifungal activity against Trichophyton tonsurans after 7 days; settings: 168 h
Method in brief: (§2)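 Fungal strains were taken from Sabouraud medium into nutrient broth and grown 3–5 days at 25 °C. They were vortexed 4–5 min with sterile beads, and the suspensions were adjusted to absorbance 0.5 at 500 nm. Eight serial dilutions were made in microplates, and all wells except the positive control received standardized inoculum. MIC was the lowest concentration giving no visible growth.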

Microsporum = assay: Antifungal activity against Microsporum gypseum after 7 days; settings: 168 h; method in brief: as §2
Klebsiella pneumoniae = assay: Antibacterial activity against Klebsiella pneumoniae after 24 hrs by micro-broth dilution technique; method in brief: as §1

SMILES	MIC (Escherichia coli) [µg/mL]	MIC (Pseudomonas aeruginosa) [µg/mL]	MIC (Staphylococcus aureus) [µg/mL]	MIC (Trichophyton tonsurans) [µg/mL]	MIC (Microsporum) [µg/mL]	MIC (Klebsiella pneumoniae) [µg/mL]
Nc1nc(-c2cccc([N+](=O)[O-])c2)cc(-c2cccc3ccccc23)n1	19.5 (≈ 57 µM)	18.2 (≈ 53.2 µM)	29.1 (≈ 85 µM)	25 (≈ 73 µM)	25 (≈ 73 µM)	14.3 (≈ 41.7 µM)
Nc1nc(-c2ccc([N+](=O)[O-])cc2)cc(-c2cccc3ccccc23)n1	16.6 (≈ 48.6 µM)	11.9 (≈ 34.8 µM)	25.6 (≈ 74.9 µM)	25 (≈ 73 µM)	25 (≈ 73 µM)	15.3 (≈ 44.8 µM)
Nc1nc(-c2ccccc2)cc(-c2cccc3ccccc23)n1	42 (≈ 141 µM)	6.59 (≈ 22.2 µM)	> 60	25 (≈ 84.1 µM)	25 (≈ 84.1 µM)	5.5 (≈ 18.5 µM)
Nc1nc(-c2ccc(F)cc2)cc(-c2cccc3ccccc23)n1	8.1 (≈ 25.7 µM)	5.45 (≈ 17.3 µM)	7.3 (≈ 23.1 µM)	2.2 (≈ 6.98 µM)	5.9 (≈ 18.7 µM)	2.55 (≈ 8.09 µM)
Nc1nc(-c2ccccc2Cl)cc(-c2cccc3ccccc23)n1	> 60	6.4 (≈ 19.3 µM)	40 (≈ 121 µM)	25 (≈ 75.3 µM)	25 (≈ 75.3 µM)	5.38 (≈ 16.2 µM)
Nc1nc(-c2cccc(Cl)c2)cc(-c2cccc3ccccc23)n1	41 (≈ 124 µM)	7.42 (≈ 22.4 µM)	39 (≈ 118 µM)	25 (≈ 75.3 µM)	25 (≈ 75.3 µM)	6.38 (≈ 19.2 µM)
COc1ccccc1-c1cc(-c2cccc3ccccc23)nc(N)n1	36 (≈ 110 µM)	9.18 (≈ 28 µM)	> 60	25 (≈ 76.4 µM)	25 (≈ 76.4 µM)	8.22 (≈ 25.1 µM)
Nc1nc(-c2ccc(Cl)cc2)cc(-c2cccc3ccccc23)n1	13.5 (≈ 40.7 µM)	21.9 (≈ 66 µM)	12.3 (≈ 37.1 µM)	2.8 (≈ 8.44 µM)	5.55 (≈ 16.7 µM)	19.8 (≈ 59.7 µM)
COc1ccc(-c2cc(-c3cccc4ccccc34)nc(N)n2)cc1	> 60	10.2 (≈ 31.2 µM)	> 60	25 (≈ 76.4 µM)	25 (≈ 76.4 µM)	9.31 (≈ 28.4 µM)
CC1(C)S[C@@H]2[C@H](NC(=O)[C@H](N)c3ccccc3)C(=O)N2[C@H]1C(=O)O [AMPICILLIN]	1.65 (≈ 4.72 µM)	1.8 (≈ 5.15 µM)	1 (≈ 2.86 µM)	–	–	1.8 (≈ 5.15 µM)
Clc1ccc(COC(Cn2ccnc2)c2ccc(Cl)cc2Cl)c(Cl)c1 (stereo not given) [MICONAZOLE]	–	–	–	0.2 (≈ 0.481 µM)	0.2 (≈ 0.481 µM)	–
